≈ marks a conversion by molar mass, not a printed value. Calls of active or inactive are those of the source. The rule behind the calls is not given here. Peptide text beside a SMILES is read from it. * marks the point of attachment. βNA = c1ccc2cc(N*)ccc2c1
How the values were obtained:
Escherichia coli [1] = experiment: Antibacterial activity against Escherichia coli ATCC 25922 incubated for 24 hrs by spectrophotometric based assay; format: functional; conditions: ATCC 25922, 24 h
In short: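 Intrinsic MIC by broth microdilution. Log-phase cells at 5 × 10^5 CFU/ml in cation-adjusted Mueller-Hinton broth with two-fold serial dilutions of test compound. Aerobic incubation 24 h at 37 °C, then OD600 read. MIC is the lowest concentration giving ≥90% growth inhibition versus drug-free controls.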

Escherichia coli [2] = experiment: Potentiation of clarithromycin-induced antibacterial activity against Escherichia coli ATCC 25922 assessed as fold reduction in clarithromycin MIC at 12.5 ug/ml incubated for 24 hrs by spectrophotometric based assay
Escherichia coli [3] = experiment: Disruption of membrane potential in Escherichia coli ATCC 25922 at 25 ug/ml incubated fro 30 mins by DiOC2 probe based flow cytometric analysis; format: functional, organism-based
In short: (§1)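 Log-phase cells grown in CAMH, diluted in PBS to 2 × 10^6 CFU/ml, and treated with compound at ¼ MIC. Controls were DMSO vehicle and 2 μg/ml CCCP, with 0.2% DMSO in all tubes, in triplicate. DiOC2 added at 30 μM; 30 min in the dark at room temperature. Flow cytometry at 488 nm excitation, 10,000 cells. Red (620/30) to green (525/20) fluorescence ratio reported.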

Escherichia coli [4] = experiment: Induction of outer membrane permeabilization in Escherichia coli ATCC 25922 assessed as increase in NPN uptake at 3.13 to 25 ug/ml incubated for 10 mins by fluorescence assay; format: functional, organism-based
In short: (§2)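 Log-phase cells grown in CAMH, washed, and resuspended in PBS to OD600 1.0. NPN added at 10 μM final for 10 min at room temperature. Compound (1/32–¼ MIC, DMSO vehicle) added, four replicates, then 10 min in the dark at room temperature. Fluorescence read at ex 350/em 420 nm. The 10-min average, minus vehicle wells, is the corrected value.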

Escherichia coli [5] = experiment: Induction of inner membrane permeabilization in Escherichia coli ATCC 25922 assessed as increase in propidium iodide uptake at 3.13 to 25 ug/ml by PI staining based flow cytometric analysis; format: functional, organism-based
In short: (§3)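 Flow cytometry. Log-phase cells grown in CAMH and diluted in PBS to 4 × 10^6 CFU/ml. Compound added at 1/32–¼ MIC (DMSO vehicle controls), in triplicate. Propidium iodide added at 50 μM final; 1 h in the dark at room temperature. Excitation 488 nm, emission 620/30 nm, 30,000 cells per sample. Result is percent PI-positive cells.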

Escherichia coli [6] = experiment: Potency index, ratio of potentiation of clarithromycin-induced antibacterial activity of PAbetaN to potentiation of clarithromycin-induced antibacterial activity of test compound against Escherichia coli ATCC 25922 assessed as fold reduction in clarithromycin MIC at 12.5 uM incubated for 24 hrs by spectrophotometric based assay; format: functional
Escherichia coli [7] = experiment: Increase in membrane potential in Escherichia coli ATCC 25922 at 25 ug/ml incubated fro 30 mins by DiOC2 probe based flow cytometric analysis; format: functional, organism-based; in short: as §1
Escherichia coli [8] = experiment: Induction of outer membrane permeabilization in Escherichia coli ATCC 25922 assessed as increase in propidium iodide uptake at 3.13 to 25 ug/ml by PI staining based flow cytometric analysis; format: functional, organism-based; in short: as §3
[9] = tested on: Escherichia coli ATCC 25922; experiment: Inhibition of AcrAB-TolC efflux pump in Escherichia coli ATCC 25922 assessed as inhibition of Hoechst 33342 efflux at 3.13 to 25 ug/ml pre-incubated for 5 mins followed by glucose addition by Hoechst 33342 staining based fluorescence assay
In short: (§4)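 Overnight cells washed and resuspended in PBS + 1 mM MgCl2 to OD600 1.0. Energy depleted with 3.13 μM CCCP for 20 min at 37 °C. Loaded with 10 μM Hoechst 33342 for 20 min, then mixed with compound (1/32–¼ MIC, DMSO vehicle) and preincubated 5 min at 37 °C. Efflux started with 50 mM glucose. Fluorescence (ex 355/em 460 nm) read each minute for 40 min at 37 °C.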

Escherichia coli [10] = experiment: Induction of inner membrane permeabilization in Escherichia coli ATCC 25922 assessed as increase in propidium iodide uptake at 1.56 to 12.5 ug/ml by PI staining based flow cytometric analysis; format: functional, organism-based; in short: as §3
Escherichia coli [11] = experiment: Disruption of membrane potential in Escherichia coli ATCC 25922 at 12.5 ug/ml incubated fro 30 mins by DiOC2 probe based flow cytometric analysis; format: functional, organism-based; in short: as §1
Escherichia coli [12] = experiment: Induction of outer membrane permeabilization in Escherichia coli ATCC 25922 assessed as increase in propidium iodide uptake at 1.56 to 12.5 ug/ml by propidium iodide staining based flow cytometric analysis; format: functional, organism-based; in short: as §3
Escherichia coli [13] = experiment: Induction of outer membrane permeabilization in Escherichia coli ATCC 25922 assessed as increase in NPN uptake at 1.56 to 12.5 ug/ml incubated for 10 mins by fluorescence assay; format: functional, organism-based; in short: as §2
[14] = tested on: Escherichia coli ATCC 25922; experiment: Inhibition of AcrAB-TolC efflux pump in Escherichia coli ATCC 25922 assessed as inhibition of Hoechst 33342 efflux at 1.56 to 12.5 ug/ml pre-incubated for 5 mins followed by glucose addition by Hoechst 33342 staining based fluorescence assay; in short: as §4

Row | Compound | MIC (Escherichia coli [1]) | fold change (FC) (Escherichia coli [2]) | other results
1 | CNCCC[C@H](N)CNC(=O)C(CCc1ccccc1)CCc1ccccc1 | 50 µg/mL (≈ 131 µM) | 2 | –
2 | NNCCC[C@H](N)CNC(=O)C(CCc1ccccc1)CCc1ccccc1 | 200 µg/mL (≈ 523 µM) | 1 | –
3 | NC[C@H](N)CNC(=O)C(CCc1ccccc1)CCc1ccccc1 | 200 µg/mL (≈ 589 µM) | 16 | –
4 | N=C(N)NCCC[C@H](NC(=O)[C@@H](N)Cc1ccccc1)C(=O)Nc1ccc2ccccc2c1 [PABETAN] (H-Phe-Arg-βNA) | > 200 µg/mL | 4 | –
5 | NCCC[C@H](N)C(=O)NC(CCc1ccccc1)CCc1ccccc1 | > 100 µg/mL | 4 | –
6 | NCCC[C@H](N)CNC(=O)CC(Cc1ccccc1)Cc1ccccc1 | 200 µg/mL (≈ 566 µM) | 16 | –
7 | CN(C)[C@@H](CCCN)CNC(=O)C(CCc1ccccc1)CCc1ccccc1 | 100 µg/mL (≈ 253 µM) | 2 | –
8 | NCCC[C@H](N)CNC(=O)CC(c1ccccc1)c1ccccc1 | > 200 µg/mL | 1 | –
9 | NCCC[C@H](N)CNCC(CCc1ccccc1)CCc1ccccc1 | 100 µg/mL (≈ 283 µM) | 128 | Activity (Escherichia coli [3]): inactive; Activity (Escherichia coli [4]): Dose-dependent effect; Activity (Escherichia coli [5]): Active; Ratio (Escherichia coli [6]): 32; Activity (Escherichia coli [7]): Active; Activity (Escherichia coli [8]): Active; inhibition [9]: Dose-dependent effect
10 | NCCC[C@H](N)CNC(=O)C(Cc1ccccc1)Cc1ccccc1 | > 200 µg/mL | 1 | –
11 | CN[C@@H](CCCN)CNC(=O)C(CCc1ccccc1)CCc1ccccc1 | > 200 µg/mL | 1 | –
12 | NCC[C@H](N)CCNCC(CCc1ccccc1)CCc1ccccc1 | 50 µg/mL (≈ 141 µM) | 64 | –
13 | NCCC[C@H](N)CNC(=O)C(c1ccccc1)c1ccccc1 | > 200 µg/mL | 2 | –
14 | NCC[C@H](N)CCNC(=O)C(CCc1ccccc1)CCc1ccccc1 | 200 µg/mL (≈ 544 µM) | 16 | –
15 | NCCC[C@H](N)CNC(=O)C(CCc1ccccc1)CCc1ccccc1 | 50 µg/mL (≈ 136 µM) | 16 | –
16 | NC[C@@H](N)CCCNC(=O)C(CCc1ccccc1)CCc1ccccc1 | 100 µg/mL (≈ 272 µM) | 32 | –
17 | NC[C@@H](N)CCCNCC(CCc1ccccc1)CCc1ccccc1 | 100 µg/mL (≈ 283 µM) | 32 | –
18 | N=C(N)NCCC[C@H](N)CNC(=O)C(CCc1ccccc1)CCc1ccccc1 | > 200 µg/mL | 4 | –
19 | NCCC[C@H](N)CNC(=O)CCc1ccccc1 | > 200 µg/mL | 1 | –
20 | CN(C[C@@H](N)CCCN)C(=O)C(CCc1ccccc1)CCc1ccccc1 | > 200 µg/mL | 1 | –
21 | NCCC[C@H](N)CNC(=O)CCCc1ccccc1 | > 200 µg/mL | 1 | –
22 | NCCC[C@@H](N)CNC(=O)C(CCc1ccccc1)CCc1ccccc1 | 50 µg/mL (≈ 136 µM) | 16 | –
23 | NCCC[C@H](N)CNC(=O)CC(CCc1ccccc1)CCc1ccccc1 | 50 µg/mL (≈ 131 µM) | 512 | Activity (Escherichia coli [10]): Active; Activity (Escherichia coli [11]): inactive; Ratio (Escherichia coli [6]): 128; Activity (Escherichia coli [12]): Active; Activity (Escherichia coli [13]): Dose-dependent effect; inhibition [14]: Dose-dependent effect
24 | NCC[C@H](N)CNC(=O)C(CCc1ccccc1)CCc1ccccc1 | 100 µg/mL (≈ 283 µM) | 2 | –
25 | CN(C)CCC[C@H](N)CNC(=O)C(CCc1ccccc1)CCc1ccccc1 | 200 µg/mL (≈ 506 µM) | 2 | –

Source: ChEMBL document CHEMBL4385623, “Advances in the structural studies of antibiotic potentiators against Escherichia coli” (2019)
